In ChEMBL document CHEMBL1149182, “Cyclodextrin-derived diorganyl tellurides as glutathione peroxidase mimics and inhibitors of thioredoxin reductase and cancer cell growth” (J Med Chem, 2004):

What was measured:
MCF7 = experiment: Inhibition of growth of MCF-7 breast cancer cells in culture; type: functional, cell-based; conditions: Homo sapiens
Method in brief: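 Human MCF-7 cells seeded at 3000/well in DMEM + 10% FBS, 16 h at 37 °C, 5.5% CO2, then compound 0.1–20 μM for 72 h. MTT added for 3 h, formazan dissolved in DMSO, dual OD read at 595/655 nm. Viability given as % of untreated control. IC50 is concentration halving growth versus control. Triplicate determinations.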

Thioredoxin reductase [1] = biological target: T1, Thioredoxin reductase (Homo sapiens, UniProt Q16881+Q9NNW7+Q86VQ6); experiment: Inhibition of thioredoxin reductase in the presence of thioredoxinand insulin; type: protein assay
Method in brief: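 Insulin reduction coupled to Trx/TrxR, final concentrations: 100 mM HEPES pH 7.2, 5 mM EDTA, 1 mM NADPH, 1.0 μM TrxR, 0.8 μM Trx, 2.5 mg/mL bovine insulin plus inhibitor. 30 min at 37 °C, stopped with 6 M guanidine HCl/50 mM Tris pH 8.0/10 mM DTNB, absorbance at 412 nm. IC50 for 50% inhibition of thionitrobenzoate formation.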

Thioredoxin reductase [2] = biological target: T1, Thioredoxin reductase; experiment: Inhibition of thioredoxin reductase; type: protein assay
Method in brief: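 TrxR-only activity in HE buffer (100 mM HEPES pH 7.2, 5 mM EDTA) with 1.0 μM TrxR, 10 mM DTNB, 1 mM NADPH and inhibitor (final). Compound and enzyme added first, reaction started with NADPH/DTNB at 37 °C. OD 412 nm read every 10 s for initial linear rates. IC50 is 50% inhibition of thionitrobenzoate formation.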

Compound | IC50 (MCF7) [µM] | IC50 (Thioredoxin reductase [1]) [µM] | IC50 (Thioredoxin reductase [2]) [µM]
CN(C)c1ccc([Te]CC2O[C@@H]3O[C@@H]4C(CO)O[C@H](O[C@@H]5C(CO)O[C@H](O[C@@H]6C(CO)O[C@@H](O[C@@H]7C(CO)O[C@H](O[C@@H]8C(CO)O[C@H](O[C@@H]9C(CO)O[C@H](O[C@H]2C(O)C3O)C(O)C9O)C(O)C8O)C(O)C7O)C(O)C6O)C(O)C5O)C(O)C4O)cc1 (stereo partly specified) | 10.4 | 3.4 | 0.26
COc1ccc([Te]CC2O[C@@H]3O[C@@H]4C(CO)O[C@H](O[C@@H]5C(CO)O[C@H](O[C@@H]6C(CO)O[C@@H](O[C@@H]7C(CO)O[C@H](O[C@@H]8C(CO)O[C@H](O[C@@H]9C(CO)O[C@H](O[C@H]2C(O)C3O)C(O)C9O)C(O)C8O)C(O)C7O)C(O)C6O)C(O)C5O)C(O)C4O)cc1 (stereo partly specified) | 4.6 | 7.6 | 1.6
OCC1O[C@@H]2O[C@@H]3C(C[Se]c4ccccc4)O[C@H](O[C@@H]4C(CO)O[C@H](O[C@@H]5C(CO)O[C@H](O[C@@H]6C(CO)O[C@@H](O[C@@H]7C(CO)O[C@H](O[C@@H]8C(CO)O[C@H](O[C@H]1C(O)C2O)C(O)C8O)C(O)C7O)C(O)C6O)C(O)C5O)C(O)C4O)C(O)C3O (stereo partly specified) | 10.2 | 18 | 17.8
OCC1O[C@@H]2O[C@@H]3C(CO)O[C@H](O[C@@H]4C(CO)O[C@H](O[C@@H]5C(CO)O[C@@H](O[C@@H]6C(CO)O[C@H](O[C@@H]7C(C[Te]CC8O[C@@H]9O[C@@H]%10C(CO)O[C@@H](O[C@@H]%11C(CO)O[C@H](O[C@@H]%12C(CO)O[C@H](O[C@@H]%13C(CO)O[C@H](O[C@@H]%14C(CO)O[C@H](O[C@@H]%15C(CO)O[C@H](O[C@H]8C(O)C9O)C(O)C%15O)C(O)C%14O)C(O)C%13O)C(O)C%12O)C(O)C%11O)C(O)C%10O)O[C@H](O[C@@H]8C(CO)O[C@H](O[C@H]1C(O)C2O)C(O)C8O)C(O)C7O)C(O)C6O)C(O)C5O)C(O)C4O)C(O)C3O (stereo partly specified) | 1.4 | 0.5 | 2.4
CCCC[Te]CC1O[C@@H]2O[C@@H]3C(CO)O[C@H](O[C@@H]4C(CO)O[C@H](O[C@@H]5C(CO)O[C@@H](O[C@@H]6C(CO)O[C@H](O[C@@H]7C(CO)O[C@H](O[C@@H]8C(CO)O[C@H](O[C@H]1C(O)C2O)C(O)C8O)C(O)C7O)C(O)C6O)C(O)C5O)C(O)C4O)C(O)C3O (stereo partly specified) | 6 | 1.2 | 18
OCC1O[C@@H]2O[C@@H]3C(C[Te]c4ccc(O)cc4)O[C@H](O[C@@H]4C(CO)O[C@H](O[C@@H]5C(CO)O[C@H](O[C@@H]6C(CO)O[C@@H](O[C@@H]7C(CO)O[C@H](O[C@@H]8C(CO)O[C@H](O[C@H]1C(O)C2O)C(O)C8O)C(O)C7O)C(O)C6O)C(O)C5O)C(O)C4O)C(O)C3O (stereo partly specified) | 1.6 | 4 | 18
OCC1O[C@@H]2O[C@@H]3C(C[Te]c4ccccc4)O[C@H](O[C@@H]4C(CO)O[C@H](O[C@@H]5C(CO)O[C@H](O[C@@H]6C(CO)O[C@@H](O[C@@H]7C(CO)O[C@H](O[C@@H]8C(CO)O[C@H](O[C@H]1C(O)C2O)C(O)C8O)C(O)C7O)C(O)C6O)C(O)C5O)C(O)C4O)C(O)C3O (stereo partly specified) | 10.1 | 7.6 | 1.6
